In ChEMBL document CHEMBL1926530, “Novel pyrazolo[1,5-a]pyridines as p110α-selective PI3 kinase inhibitors: Exploring the benzenesulfonohydrazide SAR” (Bioorg Med Chem, 2012):

Key:
[1] = molecular target: T1, Phosphatidylinositol 4,5-bisphosphate 3-kinase catalytic subunit delta isoform (Homo sapiens, UniProt O00329); assay: Inhibition of recombinant PI3K p110delta using L-alpha-phosphatidylinositol as substrate and [gamma33P]ATP after 60 mins by thin layer chromatographic technique
T1 sequence (O00329 whole entry): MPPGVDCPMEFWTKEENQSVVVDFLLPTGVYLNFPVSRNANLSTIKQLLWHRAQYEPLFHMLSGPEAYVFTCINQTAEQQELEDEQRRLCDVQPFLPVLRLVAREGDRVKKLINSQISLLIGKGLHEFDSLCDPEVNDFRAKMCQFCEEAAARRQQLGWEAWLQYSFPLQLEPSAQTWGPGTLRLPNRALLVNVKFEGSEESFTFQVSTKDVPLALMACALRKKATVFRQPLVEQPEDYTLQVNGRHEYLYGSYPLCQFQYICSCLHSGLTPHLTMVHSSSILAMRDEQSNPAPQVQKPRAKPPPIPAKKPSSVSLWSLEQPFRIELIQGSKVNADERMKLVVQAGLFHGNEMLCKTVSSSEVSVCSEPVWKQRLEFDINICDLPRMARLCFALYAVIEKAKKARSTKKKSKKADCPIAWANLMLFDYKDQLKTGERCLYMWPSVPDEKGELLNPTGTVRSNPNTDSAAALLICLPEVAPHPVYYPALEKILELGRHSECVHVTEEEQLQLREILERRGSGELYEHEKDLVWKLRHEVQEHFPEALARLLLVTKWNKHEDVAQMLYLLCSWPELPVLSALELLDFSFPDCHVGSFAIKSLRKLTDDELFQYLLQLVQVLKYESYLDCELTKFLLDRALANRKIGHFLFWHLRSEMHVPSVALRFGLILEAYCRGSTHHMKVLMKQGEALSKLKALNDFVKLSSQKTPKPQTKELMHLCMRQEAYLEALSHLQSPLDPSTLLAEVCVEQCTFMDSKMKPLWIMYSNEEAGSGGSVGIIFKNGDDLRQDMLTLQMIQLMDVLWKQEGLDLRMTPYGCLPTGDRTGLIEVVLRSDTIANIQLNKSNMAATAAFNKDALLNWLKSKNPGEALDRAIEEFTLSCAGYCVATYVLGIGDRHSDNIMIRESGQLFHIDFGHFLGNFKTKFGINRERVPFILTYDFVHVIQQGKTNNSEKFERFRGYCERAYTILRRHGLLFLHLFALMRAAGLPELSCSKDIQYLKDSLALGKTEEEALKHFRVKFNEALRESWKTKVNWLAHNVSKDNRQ
In short: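 In-house recombinant enzyme (0.1 µg) with L-α-phosphatidylinositol in 40 mM Tris-HCl pH 7.4, 200 mM NaCl, 1 mM EDTA; DMSO 1% final. Started with 5 mM MgCl₂, 100 µM ATP plus [γ-³³P]ATP; 1 h at room temperature, stopped with 1 M HCl. Lipids extracted, separated by TLC, phosphorimaged. Nine inhibitor concentrations; two experiments, IC50 averaged.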

[2] = molecular target: Phosphatidylinositol 4,5-bisphosphate 3-kinase catalytic subunit alpha isoform (Homo sapiens, UniProt P42336, E545K); assay: Inhibition of recombinant PI3K p110alpha E545K mutant using L-alpha-phosphatidylinositol as substrate and [gamma33P]ATP after 60 mins by thin layer chromatographic technique
[3] = molecular target: T2, Phosphatidylinositol 4,5-bisphosphate 3-kinase catalytic subunit alpha isoform (Homo sapiens, UniProt P42336, H1047R); assay: Inhibition of recombinant PI3K p110alpha H1047R mutant using L-alpha-phosphatidylinositol as substrate and [gamma33P]ATP after 60 mins by thin layer chromatographic technique
[4] = molecular target: Phosphatidylinositol 4,5-bisphosphate 3-kinase catalytic subunit gamma isoform (Homo sapiens, UniProt P48736); assay: Inhibition of PI3K p110gamma
[5] = molecular target: Dual specificity mitogen-activated protein kinase kinase 1 (Homo sapiens) (UniProt Q02750); assay: Inhibition of MKK1 assessed as residual activity at 10 uM
[6] = molecular target: Mitogen-activated protein kinase 14 (Homo sapiens) (UniProt Q16539); assay: Inhibition of p38alpha assessed as residual activity at 1 uM
[7] = molecular target: Mitogen-activated protein kinase 14 (Homo sapiens) (UniProt Q16539); assay: Inhibition of p38alpha assessed as residual activity at 10 uM
[8] = molecular target: High affinity nerve growth factor receptor (Homo sapiens) (UniProt P04629); assay: Inhibition of TrkA assessed as residual activity at 10 uM
[9] = Inhibition of PKA assessed as residual activity at 10 uM
[10] = molecular target: Insulin receptor (Homo sapiens) (UniProt P06213); assay: Inhibition of IR assessed as residual activity at 1 uM
[11] = molecular target: Insulin receptor (Homo sapiens) (UniProt P06213); assay: Inhibition of IR assessed as residual activity at 10 uM
[12] = molecular target: Misshapen-like kinase 1 (Homo sapiens) (UniProt Q8N4C8); assay: Inhibition of MINK1 assessed as residual activity at 10 uM
[13] = molecular target: T2, Phosphatidylinositol 4,5-bisphosphate 3-kinase catalytic subunit alpha isoform; assay: Inhibition of PI3K […] H1047R mutant-mediated PKB phosphorylation at Ser473 in human HCT116 cells after 15 mins by immunoblot analysis; format: cell-based, HCT-116
In short: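 HCT-116 cells in MEM alpha with 10% FBS and penicillin/streptomycin, seeded, grown 1 day, then starved overnight serum-free. Inhibitor in DMSO (0.1% final) at varying concentrations for 15 min, then 500 nM insulin for 5 min. Lysates immunoblotted for phospho-PKB at Ser473 or Thr308.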

[14] = Tmax in CD1 mouse at 10 mg/kg, ip; format: ADME, organism-based; design: dose 10 mg/kg, route intraperitoneal; conditions: in vivo
In short: (§1)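 Age-matched specific pathogen-free male CD-1 mice; single 10 mg/kg i.p. dose in 5% DMSO, 45% PEG-400, 20% 2-hydroxypropyl-β-cyclodextrin, 30% water. Blood sampled at multiple times post-dose; plasma taken after centrifugation (10 min, 6000 rpm, 20 °C). Plasma analysed by LC-MS/MS; parameters from non-compartmental analysis.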

[15] = Terminal half life in CD1 mouse at 10 mg/kg, ip; format: ADME, organism-based; design: dose 10 mg/kg, route intraperitoneal; conditions: in vivo, read-out: beta t1/2 (converted); in short: as §1
[16] = AUC (0 to infinity) in CD1 mouse at 10 mg/kg, ip; format: ADME, organism-based; design: time infinity, dose 10 mg/kg, route intraperitoneal; conditions: plasma; in short: as §1
Mus musculus = assay: Toxicity in NIH3 mouse xenografted with human SKOV3 cells assessed as body weight loss at 30 mg/kg, ip QD administered for 14 days; format: organism-based, SK-OV-3; design: dose 30 mg/kg, route intraperitoneal; conditions: in vivo, 336 h
In short: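 Female NIH III nude mice (age-matched, SPF) inoculated s.c. with 5 × 10⁶ SK-OV-3 cells in PBS. Dosing from ~150 mm³ tumours, 30 mg/kg i.p. q.d. for 14 days in 7.5% DMSO/42.5% PEG-400/20% 2-hydroxypropyl-β-cyclodextrin/30% water; vehicle controls. Volume (L × w²) × π/6 three times weekly; bodyweight daily; culled above 20% weight loss; 1-way ANOVA, Holm–Sidak.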

[17] = molecular target: Serine/threonine-protein kinase mTOR (Homo sapiens, UniProt P42345); assay: Inhibition of mTOR

Sequence of Mitogen-activated protein kinase 14 (Homo sapiens) (Q16539 whole entry): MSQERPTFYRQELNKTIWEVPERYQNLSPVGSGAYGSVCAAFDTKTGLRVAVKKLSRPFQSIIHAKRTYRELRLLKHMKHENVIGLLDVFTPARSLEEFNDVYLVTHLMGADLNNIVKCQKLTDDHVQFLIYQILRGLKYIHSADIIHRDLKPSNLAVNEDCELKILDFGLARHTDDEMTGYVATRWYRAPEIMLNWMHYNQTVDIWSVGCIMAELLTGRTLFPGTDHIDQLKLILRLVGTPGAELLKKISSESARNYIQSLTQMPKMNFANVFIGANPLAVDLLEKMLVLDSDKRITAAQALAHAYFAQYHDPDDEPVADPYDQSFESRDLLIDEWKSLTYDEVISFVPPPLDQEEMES
T2 sequence (P42336 whole entry H1047R, canonical isoform): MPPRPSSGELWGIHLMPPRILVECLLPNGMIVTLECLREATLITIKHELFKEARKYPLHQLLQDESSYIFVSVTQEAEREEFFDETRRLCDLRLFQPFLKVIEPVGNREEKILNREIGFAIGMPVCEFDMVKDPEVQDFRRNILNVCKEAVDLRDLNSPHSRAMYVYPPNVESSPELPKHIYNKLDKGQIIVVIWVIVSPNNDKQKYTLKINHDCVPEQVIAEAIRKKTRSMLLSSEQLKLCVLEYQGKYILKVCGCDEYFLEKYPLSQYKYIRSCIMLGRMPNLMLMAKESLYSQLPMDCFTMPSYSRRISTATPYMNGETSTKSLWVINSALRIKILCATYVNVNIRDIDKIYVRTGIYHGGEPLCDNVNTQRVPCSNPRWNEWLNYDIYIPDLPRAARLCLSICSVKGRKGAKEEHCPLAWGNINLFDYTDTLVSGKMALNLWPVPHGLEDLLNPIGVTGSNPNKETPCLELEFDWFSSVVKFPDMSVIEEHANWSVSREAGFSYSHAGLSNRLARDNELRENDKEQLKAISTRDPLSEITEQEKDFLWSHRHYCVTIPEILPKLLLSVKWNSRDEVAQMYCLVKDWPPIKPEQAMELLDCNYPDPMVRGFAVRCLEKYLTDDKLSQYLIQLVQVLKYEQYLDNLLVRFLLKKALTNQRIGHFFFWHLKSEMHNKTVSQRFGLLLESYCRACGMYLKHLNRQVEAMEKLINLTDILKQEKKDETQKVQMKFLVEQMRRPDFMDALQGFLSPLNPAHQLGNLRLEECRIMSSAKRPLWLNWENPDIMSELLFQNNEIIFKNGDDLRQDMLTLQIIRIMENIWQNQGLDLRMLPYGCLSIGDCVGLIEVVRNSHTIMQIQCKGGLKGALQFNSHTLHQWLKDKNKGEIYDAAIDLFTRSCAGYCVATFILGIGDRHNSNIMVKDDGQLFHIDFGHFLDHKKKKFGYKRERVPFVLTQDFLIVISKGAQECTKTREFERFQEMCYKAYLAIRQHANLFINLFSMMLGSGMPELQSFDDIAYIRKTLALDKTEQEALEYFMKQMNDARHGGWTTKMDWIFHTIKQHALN
Sequence of Insulin receptor (Homo sapiens) (P06213 28-758 limits assumed): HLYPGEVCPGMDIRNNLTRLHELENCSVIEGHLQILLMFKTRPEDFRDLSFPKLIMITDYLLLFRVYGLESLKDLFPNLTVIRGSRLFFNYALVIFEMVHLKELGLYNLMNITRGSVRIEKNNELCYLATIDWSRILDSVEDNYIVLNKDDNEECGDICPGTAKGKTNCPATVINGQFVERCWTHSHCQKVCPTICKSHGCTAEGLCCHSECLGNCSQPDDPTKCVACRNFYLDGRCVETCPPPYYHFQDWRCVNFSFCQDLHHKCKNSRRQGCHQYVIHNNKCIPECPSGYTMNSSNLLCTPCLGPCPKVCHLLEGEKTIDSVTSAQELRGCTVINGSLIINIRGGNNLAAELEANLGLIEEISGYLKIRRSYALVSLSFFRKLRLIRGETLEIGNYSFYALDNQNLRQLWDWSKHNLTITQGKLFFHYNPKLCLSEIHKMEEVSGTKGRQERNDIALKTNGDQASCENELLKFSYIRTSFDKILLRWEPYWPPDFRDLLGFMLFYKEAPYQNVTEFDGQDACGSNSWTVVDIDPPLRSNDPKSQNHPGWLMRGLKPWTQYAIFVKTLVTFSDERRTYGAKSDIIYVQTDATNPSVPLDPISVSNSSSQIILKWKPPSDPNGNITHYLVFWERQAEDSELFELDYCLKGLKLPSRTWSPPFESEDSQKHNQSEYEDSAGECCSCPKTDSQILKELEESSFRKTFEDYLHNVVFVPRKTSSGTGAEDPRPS
Sequence of Insulin receptor (Homo sapiens) (P06213 763-1382 limits assumed): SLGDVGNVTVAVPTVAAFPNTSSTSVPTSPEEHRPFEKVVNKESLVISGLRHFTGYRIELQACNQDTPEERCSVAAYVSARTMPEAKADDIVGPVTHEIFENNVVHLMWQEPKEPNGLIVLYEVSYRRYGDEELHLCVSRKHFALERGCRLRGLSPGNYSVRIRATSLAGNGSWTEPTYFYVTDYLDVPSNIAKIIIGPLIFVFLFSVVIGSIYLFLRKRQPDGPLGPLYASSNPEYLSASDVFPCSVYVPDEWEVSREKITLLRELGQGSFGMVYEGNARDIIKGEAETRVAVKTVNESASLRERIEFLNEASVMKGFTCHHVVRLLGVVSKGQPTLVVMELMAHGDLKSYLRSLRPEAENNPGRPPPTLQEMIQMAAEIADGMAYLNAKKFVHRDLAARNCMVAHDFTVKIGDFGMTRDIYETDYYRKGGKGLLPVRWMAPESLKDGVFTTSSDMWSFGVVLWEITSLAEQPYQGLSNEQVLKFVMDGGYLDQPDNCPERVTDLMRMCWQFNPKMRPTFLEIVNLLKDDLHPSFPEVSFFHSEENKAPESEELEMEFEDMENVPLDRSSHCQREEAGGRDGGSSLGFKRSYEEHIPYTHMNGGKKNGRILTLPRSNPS
Sequence of Dual specificity mitogen-activated protein kinase kinase 1 (Homo sapiens) (Q02750 whole entry): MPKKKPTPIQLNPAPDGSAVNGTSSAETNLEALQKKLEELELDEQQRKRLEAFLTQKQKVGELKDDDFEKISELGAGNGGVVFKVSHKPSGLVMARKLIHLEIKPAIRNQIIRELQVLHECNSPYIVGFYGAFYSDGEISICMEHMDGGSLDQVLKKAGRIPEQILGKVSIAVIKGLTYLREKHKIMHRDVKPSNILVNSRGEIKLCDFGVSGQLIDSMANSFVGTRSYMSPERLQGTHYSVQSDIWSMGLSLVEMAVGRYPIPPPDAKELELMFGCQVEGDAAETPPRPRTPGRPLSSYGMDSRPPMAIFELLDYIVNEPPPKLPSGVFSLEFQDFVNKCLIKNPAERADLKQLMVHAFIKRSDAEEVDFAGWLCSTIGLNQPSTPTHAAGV
Sequence of Phosphatidylinositol 4,5-bisphosphate 3-kinase catalytic subunit gamma isoform (P48736 whole entry, canonical isoform): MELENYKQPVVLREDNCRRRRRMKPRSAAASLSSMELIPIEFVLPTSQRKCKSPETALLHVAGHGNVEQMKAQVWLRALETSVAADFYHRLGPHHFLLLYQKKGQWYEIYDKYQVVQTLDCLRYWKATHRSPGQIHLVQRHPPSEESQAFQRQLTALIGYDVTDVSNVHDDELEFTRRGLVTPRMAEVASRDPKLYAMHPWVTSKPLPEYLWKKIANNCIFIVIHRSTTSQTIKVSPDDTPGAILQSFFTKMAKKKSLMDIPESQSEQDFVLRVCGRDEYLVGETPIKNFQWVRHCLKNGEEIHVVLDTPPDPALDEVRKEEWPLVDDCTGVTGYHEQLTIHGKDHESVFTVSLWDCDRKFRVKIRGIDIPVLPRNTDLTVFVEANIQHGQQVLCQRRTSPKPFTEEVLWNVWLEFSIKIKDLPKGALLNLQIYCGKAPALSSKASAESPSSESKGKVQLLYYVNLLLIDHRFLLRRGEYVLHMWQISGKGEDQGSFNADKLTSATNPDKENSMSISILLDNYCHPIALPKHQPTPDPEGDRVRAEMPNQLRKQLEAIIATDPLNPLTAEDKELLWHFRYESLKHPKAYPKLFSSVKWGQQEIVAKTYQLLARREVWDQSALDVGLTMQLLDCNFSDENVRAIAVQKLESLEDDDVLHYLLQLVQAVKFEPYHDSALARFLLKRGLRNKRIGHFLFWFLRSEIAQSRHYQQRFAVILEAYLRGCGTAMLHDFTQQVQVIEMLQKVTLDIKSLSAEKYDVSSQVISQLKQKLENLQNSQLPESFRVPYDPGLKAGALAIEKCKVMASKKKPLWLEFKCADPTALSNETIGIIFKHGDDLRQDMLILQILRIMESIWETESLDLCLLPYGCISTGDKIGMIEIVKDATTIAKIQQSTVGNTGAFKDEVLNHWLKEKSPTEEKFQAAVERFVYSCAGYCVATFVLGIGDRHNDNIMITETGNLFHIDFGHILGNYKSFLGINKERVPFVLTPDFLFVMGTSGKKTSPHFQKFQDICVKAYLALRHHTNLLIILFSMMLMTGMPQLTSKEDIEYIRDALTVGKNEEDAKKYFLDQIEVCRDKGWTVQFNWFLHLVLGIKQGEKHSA
Sequence of Phosphatidylinositol 4,5-bisphosphate 3-kinase catalytic subunit alpha isoform (Homo sapiens, UniProt P42336, E545K) (P42336 whole entry E545K, canonical isoform): as the sequence (P42336 whole entry H1047R, canonical isoform) above, with E545K, R1047H counted along it

## Cc1ccc([N+](=O)[O-])cc1S(=O)(=O)N(CCO)/N=C/c1cnn2ccc(C#N)cc12
[1]
  IC50: 54 nM
[2]
  IC50: 0.8 nM
[3]
  IC50: 0.8 nM
[4]
  IC50: 11 nM
[5]
  Activity: 5%
[6]
  Activity: 59%
[7]
  Activity: 13%
[8]
  Activity: 15%
[9]
  Activity: 8%
[10]
  Activity: 76%
[11]
  Activity: 14%
[12]
  Activity: 2%
[13]
  IC50: 82 nM
[14]
  Tmax: 5 min
[15]
  half-life: 67.8 min
[16]
  AUC(0-inf): 3.16 µM·h
Mus musculus
  Activity: 20%
[17]
  IC50: 234 nM
